Test results taken from ChEMBL document CHEMBL2016433 (Bioorg Med Chem, 2012).
Calls of active or inactive are those of the source.

Legend:
U-937 [1] = assay: Induction of apoptosis in human U937 cells after 24 hrs by acridine orange staining based microscopy; format: functional, cell-based
Summary of the method: (§1)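 U937 cells were treated for 24 h at 37 °C with 1–100 µM compound or vehicle, then stained with acridine orange. Over 600 cells were scored by fluorescence microscopy; apoptosis was defined as uniformly stained nuclei with chromatin condensation or nuclear fragmentation. Mean and SD of at least three determinations.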

U-937 [2] = assay: Cytotoxicity against human U937 cells assessed as induction of cell death at 1 to 100 microM after 24 hrs by trypan blue exclusion method; format: functional, cell-based
U-937 [3] = assay: Cytostatic against human U937 cells assessed as reduction in absolute number of total cells after 24 hrs by haemocytometry; format: functional, cell-based
Summary of the method: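 U937 cells, 5×10^4 per well in RPMI-1640 with 5% FBS, 2 mM L-glutamine and penicillin-streptomycin, were exposed to 1 in 10 serial dilutions from 100 µM to 1 µM (stocks 20 mM in DMSO or medium), or to vehicle, for 24 h at 37 °C in CO₂. Total cells were counted by haemocytometer; mean and SD of at least three determinations.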

U-937 [4] = assay: Induction of cell death in human U937 cells assessed at 1 to 100 microM after 24 hrs by trypan blue exclusion method relative to untreated control; format: functional
Summary of the method: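 U937 cells (5×10^4 per well) exposed for 24 h at 37 °C, 5% CO₂ to 1 in 10 serial dilutions from 1 to 100 µM in RPMI-1640 with 5% FBS. Compounds came from 20 mM stocks in DMSO or medium. Controls got vehicle at equal amounts. Membrane-permeable cells were counted by trypan blue exclusion in a haemocytometer and expressed as percent. Mean and standard deviation from at least three determinations.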

THP-1 [5] = assay: Cytotoxicity against human THP1 cells assessed as cell viability after 24 hrs; format: functional, cell-based; settings: THP-1, 24 h
MOLT-3 [6] = assay: Induction of apoptosis in human MOLT3 cells after 24 hrs by acridine orange staining based fluorescence microscopy; format: functional
Summary of the method: (§2)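 HeLa, MOLT-3 and THP-1 cells were treated with increasing concentrations for 24 h, then stained with acridine orange and more than 600 cells scored by fluorescence microscopy for condensed or fragmented nuclei. AC30 is the concentration giving 30% apoptotic cells, from a best-fit curve versus log concentration.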

MOLT-3 [7] = assay: Cytotoxicity against human MOLT3 cells assessed as cell viability after 24 hrs; format: functional, cell-based; settings: MOLT-3, 24 h
THP-1 [8] = assay: Induction of apoptosis in human THP1 cells after 24 hrs by acridine orange staining based fluorescence microscopy; format: functional; summary of the method: as §2
THP-1 [9] = assay: Cytotoxicity against human THP1 cells after 24 hrs by trypan blue exclusion assay; format: functional
MOLT-3 [10] = assay: Cytotoxicity against human MOLT3 cells after 24 hrs by trypan blue exclusion assay; format: functional
HT-29 [11] = assay: Cytotoxicity against human HT-29 cells after 48 hrs by trypan blue exclusion assay; format: functional
Summary of the method: (§3)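 Adherent HT-29, HepG2 and MCF7 cells were seeded in 96 wells with increasing concentrations and incubated 48 h at 37 °C, 5% CO₂. Trypan blue exclusion was done directly in the culture wells. CC30 is the concentration giving 30% cytotoxicity, from a best-fit curve versus log concentration.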

HepG2 [12] = assay: Cytotoxicity against human HepG2 cells after 48 hrs by trypan blue exclusion assay; format: functional; summary of the method: as §3
U-937 [13] = assay: Induction of apoptosis in human U937 cells assessed as hypodiploid nuclei at 1 uM after 24 hrs by propidium iodide based flow cytometry analysis (reference value: 3.2%); format: functional
HepG2 [14] = assay: Cytotoxicity against human HepG2 cells assessed as cell viability after 48 hrs; format: functional, cell-based; settings: HepG2, 48 h
Summary of the method: (§4)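 HT-29, HepG2 and MCF7 cells were treated in wells with increasing concentrations for 48 h at 37 °C, 5% CO₂. Total cell count was taken by haemocytometer. IC50 is the concentration inhibiting total count by 50%, from a best-fit curve of the value versus log concentration.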

MCF7 [15] = assay: Cytotoxicity against human MCF7 cells after 48 hrs by trypan blue exclusion assay; format: functional; summary of the method: as §3
PBMC [16] = assay: Induction of apoptosis in human PBMC cells assessed as hypodiploid nuclei after 24 hrs by propidium iodide based flow cytometry analysis; format: cell-based
PBMC [17] = assay: Induction of apoptosis in human PBMC cells assessed as hypodiploid nuclei at 10 uM after 48 hrs by propidium iodide based flow cytometry analysis (reference value: 4.7 %); format: cell-based
U-937 [18] = assay: Induction of apoptosis in human U937 cells assessed as hypodiploid nuclei at 100 uM after 24 hrs by propidium iodide based flow cytometry analysis (reference value: 3.2%); format: functional
HT-29 [19] = assay: Cytotoxicity against human HT-29 cells assessed as cell viability after 48 hrs; format: functional, cell-based; settings: HT-29, 48 h; summary of the method: as §4
U-937 [20] = assay: Induction of apoptosis in human U937 cells at 100 uM after 24 hrs by acridine orange staining based microscopy; format: functional, cell-based; summary of the method: as §1
HT-29 [21] = assay: Cytotoxicity against human HT-29 cells assessed as compound concentration causing 30% reduction in formazan product formation after 48 hrs by MTS assay; format: functional; settings: HT-29, 48 h
Summary of the method: (§5)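 HT-29, HepG2 and MCF7 cells were exposed to increasing concentrations for 48 h. MTS reagent was then added directly to the wells, incubated a further 4 h, and absorbance read at 490 nm. MAIC30 is the concentration reducing formazan formation by 30%, from a best-fit curve versus log concentration.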

U-937 [22] = assay: Induction of apoptosis in human U937 cells assessed as hypodiploid nuclei at 10 uM after 24 hrs by propidium iodide based flow cytometry analysis (reference value: 3.2%); format: functional
U-937 [23] = assay: Induction of apoptosis in human U937 cells assessed as hypodiploid nuclei after 24 hrs by propidium iodide based flow cytometry analysis; format: functional, cell-based
MCF7 [24] = assay: Cytotoxicity against human MCF7 cells assessed as compound concentration causing 30% reduction in formazan product formation after 48 hrs by MTS assay; format: functional; settings: MCF7, 48 h; summary of the method: as §5
MCF7 [25] = assay: Cytotoxicity against human MCF7 cells assessed as cell viability after 48 hrs; format: functional, cell-based; settings: MCF7, 48 h; summary of the method: as §4
PBMC [26] = assay: Induction of apoptosis in human PBMC cells assessed as hypodiploid nuclei at 1 uM after 48 hrs by propidium iodide based flow cytometry analysis (reference value: 4.7 %); format: cell-based
HepG2 [27] = assay: Cytotoxicity against human HepG2 cells assessed as compound concentration causing 30% reduction in formazan product formation after 48 hrs by MTS assay; format: functional; settings: HepG2, 48 h; summary of the method: as §5
U-937 [28] = assay: Induction of apoptosis in human U937 cells assessed as hypodiploid nuclei at 50 uM after 24 hrs by propidium iodide based flow cytometry analysis (reference value: 3.2%); format: functional
PBMC [29] = assay: Induction of apoptosis in human PBMC cells assessed as hypodiploid nuclei at 50 uM after 48 hrs by propidium iodide based flow cytometry analysis (reference value: 4.7 %); format: cell-based
PBMC [30] = assay: Induction of apoptosis in human PBMC cells assessed as hypodiploid nuclei at 100 uM after 48 hrs by propidium iodide based flow cytometry analysis (reference value: 4.7 %); format: cell-based

CC(=O)OC[C@H]1O[C@@H](SSCc2cccc(CSS[C@@H]3O[C@H](COC(C)=O)[C@@H](OC(C)=O)[C@H](OC(C)=O)[C@H]3OC(C)=O)c2)[C@H](OC(C)=O)[C@@H](OC(C)=O)[C@@H]1OC(C)=O
Activity (U-937 [1]): Active
Activity (U-937 [2]): Active
Activity (U-937 [3]): Active

CC(=O)OC[C@H]1O[C@@H](SSCc2c(C)c(CSS[C@@H]3O[C@H](COC(C)=O)[C@@H](OC(C)=O)[C@H](OC(C)=O)[C@H]3OC(C)=O)c(C)c(CSS[C@@H]3O[C@H](COC(C)=O)[C@@H](OC(C)=O)[C@H](OC(C)=O)[C@H]3OC(C)=O)c2C)[C@H](OC(C)=O)[C@@H](OC(C)=O)[C@@H]1OC(C)=O
Activity (U-937 [1]): inactive
Activity (U-937 [4]): 25%
Activity (U-937 [2]): Active

CC(=O)OC[C@H]1O[C@@H](SSCc2cc(CSS[C@@H]3O[C@H](COC(C)=O)[C@@H](OC(C)=O)[C@H](OC(C)=O)[C@H]3OC(C)=O)cc(CSS[C@@H]3O[C@H](COC(C)=O)[C@@H](OC(C)=O)[C@H](OC(C)=O)[C@H]3OC(C)=O)c2)[C@H](OC(C)=O)[C@@H](OC(C)=O)[C@@H]1OC(C)=O
Activity (U-937 [1]): inactive
Activity (U-937 [4]): 25%
Activity (U-937 [2]): inactive
Activity (U-937 [3]): Dose-dependent effect

CC(=O)OC[C@H]1O[C@@H](S)[C@H](OC(C)=O)[C@@H](OC(C)=O)[C@H]1OC(C)=O
Activity (U-937 [1]): inactive
IC50 (THP-1 [5]): > 100 µM
AC30 (MOLT-3 [6]): >100 µM
IC50 (MOLT-3 [7]): > 100 µM
AC30 (THP-1 [8]): >100 µM
CC30 (THP-1 [9]): >100 µM
CC30 (MOLT-3 [10]): >100 µM

Cc1c(CSS[C@@H]2O[C@H](CO)[C@@H](O)[C@H](O)[C@H]2O)c(C)c(CSS[C@@H]2O[C@H](CO)[C@@H](O)[C@H](O)[C@H]2O)c(C)c1CSS[C@@H]1O[C@H](CO)[C@@H](O)[C@H](O)[C@H]1O
Activity (U-937 [1]): inactive
Activity (U-937 [4]): 25%
Activity (U-937 [2]): Active

CCc1c(CSS[C@@H]2O[C@H](COC(C)=O)[C@@H](OC(C)=O)[C@H](OC(C)=O)[C@H]2OC(C)=O)c(CC)c(CSS[C@@H]2O[C@H](COC(C)=O)[C@@H](OC(C)=O)[C@H](OC(C)=O)[C@H]2OC(C)=O)c(CC)c1CSS[C@@H]1O[C@H](COC(C)=O)[C@@H](OC(C)=O)[C@H](OC(C)=O)[C@H]1OC(C)=O
Activity (U-937 [1]): inactive
Activity (U-937 [4]): 25%
Activity (U-937 [2]): Active

CC(=O)OC[C@H]1O[C@@H](SSCc2cccc(CSS[C@@H]3O[C@H](COC(C)=O)[C@H](OC(C)=O)[C@H](OC(C)=O)[C@H]3OC(C)=O)c2)[C@H](OC(C)=O)[C@@H](OC(C)=O)[C@H]1OC(C)=O
Activity (U-937 [1]): Active
CC30 (HT-29 [11]): >100 µM
CC30 (HepG2 [12]): 77 µM
IC50 (THP-1 [5]): > 100 µM
Activity (U-937 [13]): 3.1%
IC50 (HepG2 [14]): 54 µM
CC30 (MCF7 [15]): >100 µM
AC30 (MOLT-3 [6]): 15 µM
Activity (PBMC [16]): Non-toxic
IC50 (MOLT-3 [7]): > 100 µM
Activity (PBMC [17]): 7.4%
AC30 (THP-1 [8]): 92 µM
Activity (U-937 [18]): 91.2%
IC50 (HT-29 [19]): 60 µM
Activity (U-937 [20]): Active
IC30 (HT-29 [21]): 12 µM
Activity (U-937 [22]): 4.2%
CC30 (THP-1 [9]): >100 µM
Activity (U-937 [23]): Dose-dependent effect
IC30 (MCF7 [24]): 61 µM
Activity (U-937 [2]): Active
CC30 (MOLT-3 [10]): 54 µM
IC50 (MCF7 [25]): 42 µM
Activity (PBMC [26]): 4.9%
IC30 (HepG2 [27]): 41 µM
Activity (U-937 [3]): Active
Activity (U-937 [28]): 51%
Activity (PBMC [29]): 30.9%
Activity (PBMC [30]): 31.2%

CC(=O)OC[C@H]1O[C@@H](SSCc2ccc(CSS[C@@H]3O[C@H](COC(C)=O)[C@@H](OC(C)=O)[C@H](OC(C)=O)[C@H]3OC(C)=O)cc2)[C@H](OC(C)=O)[C@@H](OC(C)=O)[C@@H]1OC(C)=O
Activity (U-937 [2]): Active

CCc1c(CSS[C@@H]2O[C@H](CO)[C@@H](O)[C@H](O)[C@H]2O)c(CC)c(CSS[C@@H]2O[C@H](CO)[C@@H](O)[C@H](O)[C@H]2O)c(CC)c1CSS[C@@H]1O[C@H](CO)[C@@H](O)[C@H](O)[C@H]1O
Activity (U-937 [1]): inactive
Activity (U-937 [4]): 25%
Activity (U-937 [2]): Active

CC(=O)OC[C@H]1O[C@@H](SSc2cccc(SS[C@@H]3O[C@H](COC(C)=O)[C@@H](OC(C)=O)[C@H](OC(C)=O)[C@H]3OC(C)=O)c2)[C@H](OC(C)=O)[C@@H](OC(C)=O)[C@@H]1OC(C)=O
Activity (U-937 [2]): Active

CCc1c(CSS[C@@H]2O[C@H](COC(C)=O)[C@H](OC(C)=O)[C@H](OC(C)=O)[C@H]2OC(C)=O)c(CC)c(CSS[C@@H]2O[C@H](COC(C)=O)[C@H](OC(C)=O)[C@H](OC(C)=O)[C@H]2OC(C)=O)c(CC)c1CSS[C@@H]1O[C@H](COC(C)=O)[C@H](OC(C)=O)[C@H](OC(C)=O)[C@H]1OC(C)=O
Activity (U-937 [1]): inactive
Activity (U-937 [4]): 25%
Activity (U-937 [2]): inactive
Activity (U-937 [3]): Dose-dependent effect
